Measurements published in PubChem BioAssay.
Activity calls are given as the source filed them.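 How the source made its calls, unless noted: active means mean duplicate potentiation above the buffer control mean plus 5 SD of buffer wells; inactive means the rest.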

Columns and labels:
[1] = thallium flux activation in parental CHO cells, counter-screen for KCNQ1 potentiator project (AID 493006;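 active means duplicate-averaged activation above buffer control mean plus 5 SD of those controls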;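 on activation: fluorescence ratio of max minus min over baseline after K+ and Tl+ depolarization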); details: parental CHO-K1 cells, FluxOR thallium flux, at 10 µM; hits give high values
Procedure, shortened: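 Benchmarks – buffer and R-L3 controls · Assay system – untransfected host CHO-K1 cells with FluxOR thallium dye · Measure – fluorescence change ratio scaled 0% buffer, 100% R-L3 · Technique – kinetic thallium-flux fluorescence · Timing – overnight 37 °C plating, 90 min RT dye, 20 min compound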

[2] = biological target: Potassium voltage-gated channel subfamily KQT member 1 (Homo sapiens) (UniProt P51787); assay: KCNQ1 potassium channel potentiators, confirmation, FluxOR thallium flux, CHO cells, duplicates (AID 493007;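 active means potentiation averaged over duplicate wells exceeding buffer-only control mean by more than 3 SD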;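 on outcome: cells depolarized by a potassium plus thallium sulfate stimulus after compound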); details: KCNQ1 cell line, FluxOR thallium flux fluorescence, at 10 µM; hits give high values, % of reference activator effect, buffer zero
Procedure, shortened: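 Material: CHO cells stably expressing the KCNQ1 potassium channel / Times: dye 90 min then compound 20 min, both at room temperature / Detection: kinetic thallium influx fluorescence with FluxOR dye, 10 s baseline, 110 s post-stimulus / Benchmarks: buffer-only wells as 0% and R-L3 activator as 100% / Replicates: each compound tested in duplicate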

[3] = biological target: Potassium voltage-gated channel subfamily KQT member 2 (Rattus norvegicus) (UniProt O88943); assay: rat KCNQ2 channel potentiation, selectivity assay for KCNQ1 potentiator project, KCNQ2-CHO-K1 cells (AID 493009); details: FluxOR thallium flux fluorescence, at 10 µM; hits give high values, scaled: buffer 0, activator control 100;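 further: assay conditions were tuned for KCNQ1 rather than KCNQ2 modulators; signal is max minus min fluorescence divided by baseline after thallium stimulus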
[4] = biological target: Potassium voltage-gated channel subfamily KQT member 1 (Homo sapiens) (UniProt P51787); assay: KCNQ1 channel current potentiators, confirmation, orthogonal assay for KCNQ1 potentiator project, IonWorks patch clamp, KCNQ1-CHO cells (AID 493184;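 active means current rise at least 3 SD above the untreated control mean in each of two repeat wells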); details: automated patch clamp current, at 10 µM; hits give high values
Procedure, shortened: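 Probe or stimulus: depolarizing pulse to +40 mV from -90 mV; Material: CHO cells carrying KCNQ1; Compound: one dose, 10 µM final; Signal: automated voltage clamp, amphotericin B perforated patch; Read-out basis: percent current increase versus pre-compound level; Buffer or medium: pH 7.4 external bath; Replication: duplicates.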

Chain of Potassium voltage-gated channel subfamily KQT member 2 (Rattus norvegicus) (O88943 whole entry, looked up): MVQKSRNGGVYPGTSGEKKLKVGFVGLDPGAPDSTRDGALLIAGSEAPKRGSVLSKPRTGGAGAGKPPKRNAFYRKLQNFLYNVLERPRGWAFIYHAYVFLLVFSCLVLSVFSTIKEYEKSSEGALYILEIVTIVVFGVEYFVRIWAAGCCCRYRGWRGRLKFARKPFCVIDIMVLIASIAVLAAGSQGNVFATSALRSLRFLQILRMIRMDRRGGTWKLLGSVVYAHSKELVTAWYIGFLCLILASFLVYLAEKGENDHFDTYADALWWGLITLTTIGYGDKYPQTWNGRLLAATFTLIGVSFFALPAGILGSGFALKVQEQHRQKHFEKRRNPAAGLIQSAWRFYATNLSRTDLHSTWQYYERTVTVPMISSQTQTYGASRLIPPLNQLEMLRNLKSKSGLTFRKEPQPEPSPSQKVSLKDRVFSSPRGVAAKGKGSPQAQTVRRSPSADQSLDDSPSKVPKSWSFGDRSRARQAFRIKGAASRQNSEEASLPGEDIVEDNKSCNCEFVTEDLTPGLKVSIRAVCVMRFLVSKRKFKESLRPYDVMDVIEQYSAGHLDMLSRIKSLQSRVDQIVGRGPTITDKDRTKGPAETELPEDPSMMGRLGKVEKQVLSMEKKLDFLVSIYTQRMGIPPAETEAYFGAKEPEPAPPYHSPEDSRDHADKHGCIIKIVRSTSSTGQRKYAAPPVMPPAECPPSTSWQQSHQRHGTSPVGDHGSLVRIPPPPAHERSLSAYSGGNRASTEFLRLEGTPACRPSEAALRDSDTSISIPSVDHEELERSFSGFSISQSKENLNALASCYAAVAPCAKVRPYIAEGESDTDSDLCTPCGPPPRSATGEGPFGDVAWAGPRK
Chain of Potassium voltage-gated channel subfamily KQT member 1 (Homo sapiens) (P51787 whole entry, looked up): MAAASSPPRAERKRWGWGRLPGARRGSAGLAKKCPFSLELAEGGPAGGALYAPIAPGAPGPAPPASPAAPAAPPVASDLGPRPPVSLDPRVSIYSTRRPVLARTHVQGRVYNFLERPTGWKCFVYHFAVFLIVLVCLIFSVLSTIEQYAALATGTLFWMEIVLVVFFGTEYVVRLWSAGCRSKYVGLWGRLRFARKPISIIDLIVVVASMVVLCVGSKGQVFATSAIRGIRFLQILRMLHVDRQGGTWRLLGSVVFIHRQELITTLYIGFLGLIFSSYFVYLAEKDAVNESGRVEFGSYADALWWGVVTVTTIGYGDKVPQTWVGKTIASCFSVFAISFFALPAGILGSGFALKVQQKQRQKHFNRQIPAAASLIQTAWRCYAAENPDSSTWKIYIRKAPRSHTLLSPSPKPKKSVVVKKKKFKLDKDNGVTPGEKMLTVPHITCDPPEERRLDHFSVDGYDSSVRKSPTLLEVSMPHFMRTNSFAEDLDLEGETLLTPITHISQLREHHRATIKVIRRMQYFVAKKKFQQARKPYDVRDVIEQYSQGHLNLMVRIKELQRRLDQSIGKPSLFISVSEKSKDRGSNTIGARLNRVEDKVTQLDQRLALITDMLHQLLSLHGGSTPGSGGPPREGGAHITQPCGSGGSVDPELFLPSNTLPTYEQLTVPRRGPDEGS

Row | Structure (SMILES) | outcome [1] | outcome [2] | outcome [3] | outcome [4] | activation [1] | potentiation [2] | potentiation [3]
1 | Fc1ccc(SCCc2ccncc2)cc1 | inactive | inactive | inactive | inactive |  |  | 
2 | O=C(CSc1nc(=O)n2ccccc2n1)NCc1ccccc1 | inactive | inactive | inactive | inactive |  |  | 
3 | COc1ccc(C(=O)CSc2nnc(NC(=O)C3CC(=O)N(c4cccc(OC)c4)C3)s2)cc1 (centres undefined) | inactive | inactive | inactive | inactive |  |  | 
4 | CN(C)CCCn1c(=O)n(C2CCCCC2)c(=O)c2c3c(sc21)CCCCC3 |  |  |  | inactive | 167% (active) | 224% (active) | 154% (active)
5 | Oc1[nH]c2ccc(Br)cc2c1N=NC(=S)NCC1CCCO1 (centres undefined) |  |  |  | inactive | 182% (active) | 37.5% (active) | 204% (active)
6 | O=C(CNc1ccc2c(c1)OCO2)N/N=C\c1cn(Cc2ccccc2)c2ccccc12 | inactive | inactive | inactive | inactive |  |  | 
7 | O=C(CSc1nc2cc(Cl)ccc2s1)c1cc2ccccc2o1 | inactive | inactive | inactive | inactive |  |  | 
8 | CCN(CC)S(=O)(=O)c1cccc(C(=O)N[C@H](C(=O)NNC(=O)c2ccccc2)C(C)C)c1 | inactive | inactive | inactive | inactive |  |  | 
9 | Cc1ccc(N2C(=O)N3[C@H](c4ccc(F)cc4)[C@@H]4C(=O)N(C5CCCCC5)C(=O)[C@@H]4[C@]3(Cc3ccccc3)C2=O)cc1 | inactive | inactive | inactive | inactive |  |  | 
10 | CON/C=N/C(=S)Nc1ncc(C(F)(F)F)cc1Cl |  |  |  | inactive | 283% (active) | 87.5% (active) | 337% (active)
11 | O=C(COC(=O)C1C2CC3OC(=O)C1C3C2)Nc1ccc(Cl)cc1 (centres undefined) | inactive | inactive | inactive | inactive |  |  | 
12 | O=C(N/N=C/c1c[nH]c2ccccc12)C1COc2ccccc2O1 (centres undefined) | inactive | inactive | inactive | inactive |  |  | 
13 | O=C(Nc1nc2c(Br)cc(Br)cc2c(=O)s1)C1CCC1 |  |  |  | inactive | 192% (active) | 29% (active) | 176% (active)
14 | Cc1cc(-c2csc3nc[nH]c(=S)c23)cc(C)c1C |  |  |  | inactive | 286% (active) | 255% (active) | 408% (active)
15 | N#Cc1cn(CC(=O)NCC2CCCO2)c2ccccc12 (centres undefined) | inactive | inactive | inactive | inactive |  |  | 
16 | COc1cc(C2C(C#N)=C(N)Oc3cc(O)ccc32)cc2c1OCO2 (centres undefined) | inactive | inactive | inactive | inactive |  |  | 

Row | Structure (SMILES) | outcome [1] | outcome [2] | outcome [3] | outcome [4] | activation [1] | potentiation [2] | potentiation [3]
17 | CC1CCN(C(=S)NC(=O)c2cccs2)CC1 |  |  |  | inactive | 143% (active) | 28.5% (active) | 186% (active)
18 | NC(=O)CSc1nnc(-c2ccccc2Br)n1-c1cccc(C(F)(F)F)c1 | inactive |  | inactive | inactive |  | 43.5% (active) | 
19 | Cc1ccc(-c2csc3nc[nH]c(=S)c23)cc1C |  |  |  | inactive | 223% (active) | 56.5% (active) | 222% (active)
20 | Cc1cc(C)c(NC(=O)CN2C(=O)NC3(CCCc4ccccc43)C2=O)c(Cl)c1 (centres undefined) | inactive | inactive | inactive | inactive |  |  | 
21 | O=c1oc2cc(OCCO)ccc2c2c1CCCC2 | inactive | inactive | inactive | inactive |  |  | 
22 | O=C(NC(=S)NCc1ccccc1)c1ccc(Br)o1 |  |  |  | inactive | 434% (active) | 313% (active) | 510% (active)
23 | O=C(NC(=S)N1CCc2ccccc21)c1ccccc1 |  |  |  | inactive | 308% (active) | 162% (active) | 366% (active)
24 | CCn1nnc2cc(C(=O)Nc3cc(S(C)(=O)=O)ccc3Cl)ccc21 | inactive | inactive | inactive | inactive |  |  | 
25 | CC(=O)OC1OCCOC1NC(=S)Nc1ccc(C)cc1 (centres undefined) | inactive | inactive | inactive | inactive |  |  | 
26 | O=C(NC(=S)N1CCN(Cc2ccc3c(c2)OCO3)CC1)c1ccc(Cl)cc1 |  |  |  | inactive | 260% (active) | 86% (active) | 298% (active)
27 | CCc1cccc(C)c1NC(=O)c1ccc2nc(N3CCOCC3)sc2c1 | inactive | inactive | inactive | inactive |  |  | 
28 | COc1ccc(OC)c(S(=O)(=O)Nc2ccc3c(c2)N(C(C)=O)CCC3)c1 | inactive | inactive | inactive | inactive |  |  | 
29 | Cc1cc(C)nc(CCNC(=O)c2cc(COc3ccccc3)on2)n1 | inactive | inactive | inactive | inactive |  |  | 
30 | O=C(NC(=S)Nc1ccccc1N1CCCCC1)c1ccc(F)cc1Cl | inactive |  | inactive | inactive |  | 49.5% (active) | 
31 | O=C(NCC1CCCO1)c1ccc2c(c1)S(=O)(=O)c1ccccc1C2=O (centres undefined) | inactive | inactive | inactive | inactive |  |  | 
